Data taken from BindingDB's records for doi:10.1128/AAC.00669-08 (Tibotec, 2008).

Key:
[1] = molecular target: T1, DNA polymerase alpha catalytic subunit (Homo sapiens, UniProt P09884); assay: Inhibition of human DNA polymerase alpha
T1 sequence (P09884 whole entry): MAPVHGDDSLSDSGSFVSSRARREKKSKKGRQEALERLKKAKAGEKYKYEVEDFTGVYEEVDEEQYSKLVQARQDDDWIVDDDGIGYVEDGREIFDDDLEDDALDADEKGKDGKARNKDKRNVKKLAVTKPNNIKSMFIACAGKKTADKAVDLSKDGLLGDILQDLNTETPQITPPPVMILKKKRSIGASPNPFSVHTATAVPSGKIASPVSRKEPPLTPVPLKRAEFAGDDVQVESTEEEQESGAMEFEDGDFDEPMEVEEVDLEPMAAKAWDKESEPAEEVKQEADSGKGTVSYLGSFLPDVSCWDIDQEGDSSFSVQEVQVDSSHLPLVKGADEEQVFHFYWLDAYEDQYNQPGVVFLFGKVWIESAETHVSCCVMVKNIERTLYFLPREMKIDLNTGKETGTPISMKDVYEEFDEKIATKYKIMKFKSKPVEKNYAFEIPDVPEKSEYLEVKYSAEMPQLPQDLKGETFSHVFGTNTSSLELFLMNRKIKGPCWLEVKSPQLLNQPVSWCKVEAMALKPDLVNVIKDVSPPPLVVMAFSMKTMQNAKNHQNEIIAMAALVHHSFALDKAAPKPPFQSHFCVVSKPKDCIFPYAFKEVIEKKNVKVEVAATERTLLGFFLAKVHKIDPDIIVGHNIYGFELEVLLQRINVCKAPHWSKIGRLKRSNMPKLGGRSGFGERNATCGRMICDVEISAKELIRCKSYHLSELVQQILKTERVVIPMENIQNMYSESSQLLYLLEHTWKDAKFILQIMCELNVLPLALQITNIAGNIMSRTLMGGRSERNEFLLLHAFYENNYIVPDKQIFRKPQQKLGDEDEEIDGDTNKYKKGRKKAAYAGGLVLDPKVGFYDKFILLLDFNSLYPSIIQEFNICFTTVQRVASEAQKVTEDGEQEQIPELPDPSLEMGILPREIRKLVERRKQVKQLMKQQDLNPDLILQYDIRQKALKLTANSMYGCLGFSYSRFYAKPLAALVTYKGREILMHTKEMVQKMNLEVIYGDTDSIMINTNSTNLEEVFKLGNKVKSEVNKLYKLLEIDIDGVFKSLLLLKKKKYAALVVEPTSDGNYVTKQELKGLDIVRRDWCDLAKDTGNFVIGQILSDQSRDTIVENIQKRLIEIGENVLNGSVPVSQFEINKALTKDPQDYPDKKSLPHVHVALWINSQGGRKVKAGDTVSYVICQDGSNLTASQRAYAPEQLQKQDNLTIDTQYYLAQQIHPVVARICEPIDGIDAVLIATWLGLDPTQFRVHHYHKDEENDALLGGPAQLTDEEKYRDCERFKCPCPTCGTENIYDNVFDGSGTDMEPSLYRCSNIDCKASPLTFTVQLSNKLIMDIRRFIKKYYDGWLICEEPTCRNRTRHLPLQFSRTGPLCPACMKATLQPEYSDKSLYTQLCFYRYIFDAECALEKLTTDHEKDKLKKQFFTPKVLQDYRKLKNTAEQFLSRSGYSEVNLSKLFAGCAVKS
Procedure, shortened: (§1)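 Each enzyme–compound pair was tested in duplicate over 0.8 to 100 μM, with 100 μM as the highest dose. Each run included a no-inhibitor control, a solvent dilution (0.016 to 2% DMSO) and the relevant reference inhibitor. Percent inhibition at 100 μM was recorded for polymerase γ.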

[2] = molecular target: DNA polymerase beta (Homo sapiens, UniProt P06746); assay: Inhibition of human DNA polymerase beta; procedure, shortened: as §1
[3] = molecular target: T2, DNA polymerase subunit gamma-1 (Homo sapiens, UniProt P54098); assay: Inhibition of human DNA polymerase gamma; procedure, shortened: as §1
T2 sequence (P54098 whole entry): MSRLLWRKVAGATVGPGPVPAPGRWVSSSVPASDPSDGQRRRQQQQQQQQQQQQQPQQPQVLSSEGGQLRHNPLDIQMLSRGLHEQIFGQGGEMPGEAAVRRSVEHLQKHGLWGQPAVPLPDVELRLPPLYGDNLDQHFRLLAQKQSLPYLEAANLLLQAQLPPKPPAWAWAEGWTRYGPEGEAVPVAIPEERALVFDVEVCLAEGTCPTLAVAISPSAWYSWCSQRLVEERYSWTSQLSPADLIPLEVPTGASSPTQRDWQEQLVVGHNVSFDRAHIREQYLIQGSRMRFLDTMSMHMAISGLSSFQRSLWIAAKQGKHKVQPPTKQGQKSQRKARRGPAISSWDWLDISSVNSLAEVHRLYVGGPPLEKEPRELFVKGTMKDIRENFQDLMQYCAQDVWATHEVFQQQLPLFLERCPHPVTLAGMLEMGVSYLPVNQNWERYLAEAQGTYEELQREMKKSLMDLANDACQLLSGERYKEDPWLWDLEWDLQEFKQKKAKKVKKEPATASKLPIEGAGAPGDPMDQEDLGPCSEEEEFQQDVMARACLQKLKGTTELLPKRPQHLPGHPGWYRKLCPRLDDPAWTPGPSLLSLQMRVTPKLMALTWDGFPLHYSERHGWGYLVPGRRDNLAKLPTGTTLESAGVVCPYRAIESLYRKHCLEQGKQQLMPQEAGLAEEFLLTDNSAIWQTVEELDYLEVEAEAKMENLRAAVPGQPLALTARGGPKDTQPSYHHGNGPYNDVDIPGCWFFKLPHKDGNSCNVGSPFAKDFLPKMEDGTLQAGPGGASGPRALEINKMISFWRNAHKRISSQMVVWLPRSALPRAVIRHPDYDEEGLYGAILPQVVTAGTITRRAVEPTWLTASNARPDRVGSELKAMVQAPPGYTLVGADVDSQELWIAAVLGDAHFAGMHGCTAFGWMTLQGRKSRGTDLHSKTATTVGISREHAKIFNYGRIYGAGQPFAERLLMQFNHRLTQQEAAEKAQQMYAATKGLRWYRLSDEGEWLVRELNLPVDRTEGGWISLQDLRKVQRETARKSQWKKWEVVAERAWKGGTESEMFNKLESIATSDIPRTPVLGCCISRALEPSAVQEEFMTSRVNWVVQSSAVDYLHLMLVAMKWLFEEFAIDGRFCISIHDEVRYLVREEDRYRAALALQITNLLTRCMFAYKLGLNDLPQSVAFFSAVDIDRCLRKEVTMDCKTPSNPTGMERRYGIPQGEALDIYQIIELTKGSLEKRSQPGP

[4] = molecular target: T3, Translocator protein (Homo sapiens, UniProt P30536); assay: (§2) Inhibition of peripheral benzodiazepine BZD receptor by radioligand binding assay
T3 sequence (P30536 whole entry): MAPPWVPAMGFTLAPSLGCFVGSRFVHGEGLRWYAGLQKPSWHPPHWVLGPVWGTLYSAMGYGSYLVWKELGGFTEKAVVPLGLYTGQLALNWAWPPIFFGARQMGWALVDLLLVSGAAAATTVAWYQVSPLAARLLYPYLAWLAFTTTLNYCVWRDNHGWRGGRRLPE
Procedure, shortened: (§3)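 Radioligand binding assays for the GABA-A central BZD receptor and the peripheral BZD receptor were run as a single experiment in duplicate.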

[5] = molecular target: T3, Translocator protein; assay: as §2; procedure, shortened: as §3; remark: listed apart in the source

IC50 [1] [µM] | IC50 [2] [µM] | IC50 [3] [µM] | IC50 [4] [µM] | IC50 [5] [µM] | SMILES
> 100 | > 100 | > 100 | – | – | CC(=O)N1c2ccccc2N=C2CC(C)(C)CC(=O)C2C1c1ccc(Cl)cc1Cl (stereo not drawn) [10-acetyl-11-(2,4-dichlorophenyl)-3,3-dimethyl-2,3,4,5,10,11-hexahydro-1H-dibenzo[b,e][1,4]diazepin-1-one]
> 100 | > 100 | > 100 | – | – | COc1ccc(C2C3C(=O)CC(C)(C)CC3=Nc3ccccc3N2C(C)=O)cc1OCc1ccccc1 (stereo not drawn) [10-acetyl-11-(3-(benzyloxy)-4-methoxyphenyl)-3,3-dimethyl-2,3,4,5,10,11-hexahydro-1H-dibenzo[b,e][1,4]diazepin-1-one]
– | – | – | > 30 | > 30 | CC(=O)N1c2cccc(O)c2N=C2CC(C)(C)CC(=O)C2C1c1ccc(OCc2ccccc2)cc1Cl (stereo not drawn) [10-acetyl-11-(4-(benzyloxy)-2-chlorophenyl)-6-hydroxy-3,3-dimethyl-2,3,4,5,10,11-hexahydro-1H-dibenzo[b,e][1,4]diazepin-1-one]
